In brackets after ≈: the same amount, converted by molar mass.
Legend:
Escherichia coli = assay: Antimicrobial activity against Escherichia coli ATCC 35218 after 24 hrs by broth microdilution method; type: functional; settings: ATCC 35218, 24 h
How it was run: (§1)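 Strains kept at −80 °C in BHI broth with 20% glycerol and revived on BHI at 37 °C overnight. NCCLS standard broth microdilution with 1:2 serial dilutions from 1 to 128 μM and an inoculum of 1 × 10⁵ CFU/mL. Ampicillin and kanamycin served as controls.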

Staphylococcus aureus [1] = assay: Antimicrobial activity against methicillin-resistant and vancomycin-intermediate Staphylococcus aureus NRS402 after 24 hrs by broth microdilution method; type: functional; settings: NRS402, 24 h
How it was run: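 Broth microdilution per NCCLS standard; strain stored at -80 °C in BHI broth with 20% glycerol, revived on BHI at 37 °C overnight. […] Ampicillin and kanamycin included as controls.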

Enterococcus faecalis = assay: Antimicrobial activity against Enterococcus faecalis ATCC 29212 after 24 hrs by broth microdilution method; type: functional; settings: ATCC 29212, 24 h; how it was run: as §1
Staphylococcus aureus [2] = assay: Antimicrobial activity against methicillin-sensitive Staphylococcus aureus ATCC 25923 after 24 hrs by broth microdilution method; settings: ATCC 25923, 24 h
Saccharomyces cerevisiae = assay: Antimicrobial activity against Saccharomyces cerevisiae BY4741 after 24 hrs by broth microdilution method; type: functional; settings: BY4741, 24 h
Candida albicans = assay: Antimicrobial activity against Candida albicans […] after 24 hrs by broth microdilution method; type: functional
Nakaseomyces glabratus = assay: Antimicrobial activity against Candida glabrata ATCC 9984 after 24 hrs by broth microdilution method; type: functional; settings: ATCC 9984, 24 h

## CCc1oc(OC)c(Cc2c(O)c3c(c(C(=O)[C@@H](C)CC)c2O)OC(C)(C)C=C3)c(=O)c1C
Escherichia coli
  MIC: > 128 µM
Staphylococcus aureus [1]
  MIC: > 128 µM
Enterococcus faecalis
  MIC: > 128 µM
Staphylococcus aureus [2]
  MIC: > 128 µM

## CCc1oc(=O)c(Cc2c(O)c3c(c(C(=O)[C@@H](C)CC)c2O)OC(C)(C)C=C3)c(O)c1C
Escherichia coli
  MIC: > 128 µM
Staphylococcus aureus [1]
  MIC: 64 µM (≈ 28.3 µg/mL)
Enterococcus faecalis
  MIC: > 128 µM
Saccharomyces cerevisiae
  MIC: > 128 µM
Candida albicans
  MIC: > 128 µM
Nakaseomyces glabratus
  MIC: > 128 µM
Staphylococcus aureus [2]
  MIC: 64 µM (≈ 28.3 µg/mL)

## C=C(C)[C@@H]1Cc2c(O)c(Cc3c(O)c(C)c(CC)oc3=O)c(O)c(C(=O)[C@@H](C)CC)c2O1
Escherichia coli
  MIC: > 128 µM
Staphylococcus aureus [1]
  MIC: 64 µM (≈ 28.3 µg/mL)
Enterococcus faecalis
  MIC: 64 µM (≈ 28.3 µg/mL)
Saccharomyces cerevisiae
  MIC: > 128 µM
Candida albicans
  MIC: > 128 µM
Nakaseomyces glabratus
  MIC: > 128 µM
Staphylococcus aureus [2]
  MIC: 32 µM (≈ 14.2 µg/mL)

## CCc1oc(=O)c(Cc2c(O)c3c(c(C(=O)[C@@H](C)CC)c2O)OC(C)(C)[C@@H](O)C3)c(O)c1C
Escherichia coli
  MIC: > 128 µM
Staphylococcus aureus [1]
  MIC: > 128 µM
Enterococcus faecalis
  MIC: > 128 µM
Saccharomyces cerevisiae
  MIC: > 128 µM
Candida albicans
  MIC: > 128 µM
Nakaseomyces glabratus
  MIC: > 128 µM
Staphylococcus aureus [2]
  MIC: > 128 µM

## C=C(C)C(O)Cc1c(O)c(C(=O)[C@@H](C)CC)c2oc3c4c(c(C(=O)[C@@H](C)CC)c(O)c3c2c1O)OC(C)(C)C=C4 (some centres not stated)
Escherichia coli
  MIC: > 128 µM
Staphylococcus aureus [1]
  MIC: 32 µM (≈ 17.6 µg/mL)
Enterococcus faecalis
  MIC: 64 µM (≈ 35.2 µg/mL)
Saccharomyces cerevisiae
  MIC: > 128 µM
Candida albicans
  MIC: > 128 µM
Nakaseomyces glabratus
  MIC: > 128 µM
Staphylococcus aureus [2]
  MIC: 32 µM (≈ 17.6 µg/mL)

## CCc1oc(=O)c(Cc2c(O)c(CC=C(C)C)c(O)c(C(=O)[C@@H](C)CC)c2O)c(O)c1C
Escherichia coli
  MIC: > 128 µM
Staphylococcus aureus [1]
  MIC: 8 µM (≈ 3.56 µg/mL)
Enterococcus faecalis
  MIC: 64 µM (≈ 28.4 µg/mL)
Saccharomyces cerevisiae
  MIC: > 128 µM
Candida albicans
  MIC: > 128 µM
Nakaseomyces glabratus
  MIC: > 128 µM
Staphylococcus aureus [2]
  MIC: 8 µM (≈ 3.56 µg/mL)

## CCc1oc(OC)c(Cc2c(O)c(C(=O)[C@@H](C)CC)c3c(c2OC)C=CC(C)(C)O3)c(=O)c1C
Escherichia coli
  MIC: > 128 µM
Staphylococcus aureus [1]
  MIC: > 128 µM
Enterococcus faecalis
  MIC: > 128 µM
Staphylococcus aureus [2]
  MIC: > 128 µM

## CCc1oc(=O)c(Cc2c(O)c(C(=O)[C@@H](C)CC)c3c(c2OC)C=CC(C)(C)O3)c(OC)c1C
Escherichia coli
  MIC: > 128 µM
Staphylococcus aureus [1]
  MIC: > 128 µM
Enterococcus faecalis
  MIC: > 128 µM
Staphylococcus aureus [2]
  MIC: > 128 µM

## CCc1oc(=O)c(Cc2c(OC(C)=O)c3c(c(C(=O)[C@@H](C)CC)c2OC(C)=O)OC(C)(C)C=C3)c(OC(C)=O)c1C
Escherichia coli
  MIC: > 128 µM
Staphylococcus aureus [1]
  MIC: > 128 µM
Enterococcus faecalis
  MIC: > 128 µM
Staphylococcus aureus [2]
  MIC: > 128 µM

## CCc1oc(=O)c(Cc2c(O)c3c(c(C(=O)[C@@H](C)CC)c2O)OC(C)(C)CC3)c(O)c1C
Escherichia coli
  MIC: > 128 µM
Staphylococcus aureus [1]
  MIC: > 128 µM
Enterococcus faecalis
  MIC: > 128 µM
Staphylococcus aureus [2]
  MIC: > 128 µM

## CCc1oc(=O)c(Cc2c(O)c(C(=O)[C@@H](C)CC)c3c(c2O)C2OC2C(C)(C)O3)c(O)c1C (some centres not stated)
Escherichia coli
  MIC: > 128 µM
Staphylococcus aureus [1]
  MIC: > 128 µM
Enterococcus faecalis
  MIC: > 128 µM
Staphylococcus aureus [2]
  MIC: > 128 µM

## CCc1oc(=O)c(Cc2c(O)c3c(c(C(=O)[C@@H](C)CC)c2O)OC(C)(C)C(Br)=C3)c(O)c1C
Escherichia coli
  MIC: > 128 µM
Staphylococcus aureus [1]
  MIC: 8 µM (≈ 4.17 µg/mL)
Enterococcus faecalis
  MIC: > 128 µM
Staphylococcus aureus [2]
  MIC: 16 µM (≈ 8.34 µg/mL)

## CCc1[nH]c(=O)c(Cc2c(O)c3c(c(C(=O)[C@@H](C)CC)c2O)OC(C)(C)C=C3)c(O)c1C
Escherichia coli
  MIC: > 128 µM
Staphylococcus aureus [1]
  MIC: 32 µM (≈ 14.1 µg/mL)
Enterococcus faecalis
  MIC: > 128 µM
Staphylococcus aureus [2]
  MIC: 32 µM (≈ 14.1 µg/mL)

## CCc1oc(=O)c(Cc2c(O)c3c(c(C(=O)[C@@H](C)CC)c2O)OC(C(C)(C)O)C3)c(O)c1C (some centres not stated)
Escherichia coli
  MIC: > 128 µM
Staphylococcus aureus [1]
  MIC: > 128 µM
Enterococcus faecalis
  MIC: > 128 µM
Staphylococcus aureus [2]
  MIC: > 128 µM

## CCc1oc(=O)c(Cc2c(O)c(CCC(C)C)c(O)c(C(=O)[C@@H](C)CC)c2O)c(O)c1C
Escherichia coli
  MIC: > 128 µM
Staphylococcus aureus [1]
  MIC: 4 µM (≈ 1.79 µg/mL)
Enterococcus faecalis
  MIC: 32 µM (≈ 14.3 µg/mL)
Staphylococcus aureus [2]
  MIC: 4 µM (≈ 1.79 µg/mL)

## C=C(C)C(O)Cc1c(O)c(C(=O)C(C)CC)c(O)c2c1oc1c(C(=O)C(C)CC)c(O)c(CC=C(C)C)c(O)c12 (configuration not stated) [ACHYROFURAN]
Escherichia coli
  MIC: > 128 µM
Staphylococcus aureus [1]
  MIC: < 1 µM
Enterococcus faecalis
  MIC: 2 µM (≈ 1.11 µg/mL)
Saccharomyces cerevisiae
  MIC: > 128 µM
Candida albicans
  MIC: > 128 µM
Nakaseomyces glabratus
  MIC: > 128 µM
Staphylococcus aureus [2]
  MIC: < 1 µM

## CC1(C)S[C@@H]2[C@H](NC(=O)[C@H](N)c3ccccc3)C(=O)N2[C@H]1C(=O)O [AMPICILLIN]
Escherichia coli
  MIC: > 128 µM
Staphylococcus aureus [1]
  MIC: 120 µM (≈ 41.9 µg/mL)
Enterococcus faecalis
  MIC: 8.8 µM (≈ 3.07 µg/mL)
Staphylococcus aureus [2]
  MIC: < 1 µM

## COc1c(-c2ccccc2)oc2c(OC)c(O)cc(O)c2c1=O [GNAPHALIIN]
Escherichia coli
  MIC: > 128 µM
Staphylococcus aureus [1]
  MIC: > 128 µM
Enterococcus faecalis
  MIC: > 128 µM
Saccharomyces cerevisiae
  MIC: > 128 µM
Candida albicans
  MIC: > 128 µM
Nakaseomyces glabratus
  MIC: > 128 µM
Staphylococcus aureus [2]
  MIC: > 128 µM

## NC[C@H]1O[C@H](O[C@H]2[C@H](O)[C@@H](O[C@H]3O[C@H](CO)[C@@H](O)[C@H](N)[C@H]3O)[C@H](N)C[C@@H]2N)[C@H](O)[C@@H](O)[C@@H]1O [KANAMYCIN]
Escherichia coli
  MIC: > 128 µM
Staphylococcus aureus [1]
  MIC: 240 µM (≈ 116 µg/mL)
Enterococcus faecalis
  MIC: 360 µM (≈ 174 µg/mL)
Staphylococcus aureus [2]
  MIC: 2.8 µM (≈ 1.36 µg/mL)

Reference: ChEMBL document CHEMBL3351231, “Structure and antimicrobial activity of phloroglucinol derivatives from Achyrocline satureioides” (2015)
